Consider four compounds from ChEMBL document CHEMBL1123326, “Sequentially labile water-soluble prodrugs of alprazolam” (J Med Chem, 1986).

Data set [1] addresses T1, GABA-A receptor; anion channel (Mus musculus) (UniProt Q8BHJ7+P26048+Q8QZW7+P50571+Q9R0Y8+P22723+A2AMW3+P62812+Q9JLF1+P26049+P22933+Q9D6F4+P63080+P27681+P16305). Put plainly: Ex vivo displacement of [3H]flunitrazepam from mouse GABA-A benzodiazepine receptor at 3 uM/kg iv dose. Format: organism-based. In a few lines: (§1)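 Mice dosed iv by tail vein (drugs in 0.9% NaCl, or 2% ethanol for parent; controls given vehicle); decapitated 30 min later (dose-response) or at 1, 3, 10, 30, 60 min (time course). Brain minus cerebellum homogenized in 50 vol 0.05 M Tris pH 7.4, 4 °C; incubated with ~0.77 nM [3H]flunitrazepam final, 30 min, 25 °C; GF/B filtration, scintillation counting. Mean of four measurements.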

Data set [2] is described as follows: Half-life period at 37 degrees C. In kind it is ADME.
For data set [3], the target named is T1, GABA-A receptor; anion channel (Mus musculus). Put plainly: Ex vivo inhibition of [3H]flunitrazepam binding to mouse GABA-A benzodiazepine receptor. In kind it is functional. In outline:
as §1

Data set [4] shares this target. Put plainly: Ex vivo displacement of [3H]flunitrazepam from mouse GABA-A benzodiazepine receptor at 10 uM/kg iv dose. In kind it is organism-based. In outline:
as §1

Data set [5] shares this target. The experiment in a line: Ex vivo displacement of [3H]flunitrazepam from mouse GABA-A benzodiazepine receptor at 1 uM/kg iv dose. Format: organism-based. In outline:
as §1

Data set [6] has the same target. The experiment in a line: Ex vivo displacement of [3H]flunitrazepam from mouse GABA-A benzodiazepine receptor at 30 uM/kg iv dose (Range 5-10%). In kind it is organism-based. In outline: as §1

In the case of `Cc1nnc(CNC(=O)CN)n1-c1ccc(Cl)cc1C(=O)c1ccccc1`, the Control in data set [1] turned out to be 50%; in data set [4], 3%; in data set [5], 65%. The compound further yielded a half-life in data set [2] of 4.33 h. In data set [3], this compound had an ED50 of 9 µmol/kg.

For `Cc1nnc(CNC(=O)C(N)CC(C)C)n1-c1ccc(Cl)cc1C(=O)c1ccccc1` (configuration not stated), the Control in data set [1] was 60%; in data set [6], 10%; in data set [4] it was 25%; in data set [5], 82%. Moreover, in data set [2], the half-life was determined as 1 h. Besides, in data set [3], the ED50 was 6 µmol/kg.

For `Cc1nnc(CNC(=O)CCCN)n1-c1ccc(Cl)cc1C(=O)c1ccccc1`, the Control is 51% in data set [1], 10% in data set [6], 20% in data set [4] and 80% in data set [5]. The compound also gave an ED50 in data set [3] of 320 µmol/kg.

`Cc1nnc2n1-c1ccc(Cl)cc1C(c1ccccc1)=NC2` displayed an ED50 in data set [3] of 2.9 µmol/kg.
